From PubChem BioAssay
Compounds with a hit are over-represented: about 1.6% of the library has one in this group of screens.
DNMT1 block – DNMT1 (human) enzyme inhibition | P26358 | DNMT1 molecular beacon, Hinp1I cleavage, fluorescence | inhibition (reported as % activation of signal), % at 10 µM | 360,000 compounds, 0.83% hits | AID 588458; in the data active = inhibition above about 50%
Scp1 inh – Scp-1 (human) phosphatase inhibition. Q9GZU7. Recombinant Scp1, phosphopeptide, malachite green phosphate absorbance. inhibition, % at 20 µM. 340,000 compounds, 0.88% hits;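 active = inhibition above about 50% at 20 µM, limit read from the data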
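Times: enzyme reaction 45 min at room temperature, colour 5 min, stabilisation 30 min. Material: SCP-1 catalytic fragment, aa 76-261. Medium: Acidic Tris acetate buffer with magnesium and detergent. Signal: colorimetric free-phosphate detection, absorbance 630 nm. Read-out basis: % inhibition of SCP-1 phosphate liberation. Reagent: Phosphorylated 17-residue peptide substrate.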
LMPTP inh – blocks human LMPTP phosphatase; AID 651560; 360,000 compounds, 0.22% hits; P24666; inhibition, % at 20 µM; recombinant LMPTP-A, OMFP fluorogenic substrate, fluorescence intensity;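 active = compounds that cut the enzyme signal by at least half of the control window in the single-dose screen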
Target sequence (P24666 whole entry, looked up): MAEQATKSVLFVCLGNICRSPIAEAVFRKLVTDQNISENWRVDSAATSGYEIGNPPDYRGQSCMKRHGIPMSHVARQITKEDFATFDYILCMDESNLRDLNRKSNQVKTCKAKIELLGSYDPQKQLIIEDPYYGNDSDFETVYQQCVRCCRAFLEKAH
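Test system – LMPTP-A phosphatase enzyme · Quantity – 0.625 nM LMPTP-A final · Reagent – OMFP substrate, 400 µM final · Dosing – one test concentration per compound, 20 µM, with 3% DMSO overall · Timing – 50 min enzyme reaction at room temperature, protected from light · Detection – fluorescence intensity · Controls – substrate-only low control, DMSO enzyme-plus-substrate high control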
STEP block – blocks human striatal-enriched tyrosine phosphatase; P54829; recombinant STEP, OMFP fluorogenic substrate, fluorescence; inhibition, % at 20 µM; 360,000 compounds, 0.25% hits;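 active = inhibition at 20 µM, scaled per plate between control wells, above about 37%, limit read from the data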
Target sequence (P54829 whole entry, looked up): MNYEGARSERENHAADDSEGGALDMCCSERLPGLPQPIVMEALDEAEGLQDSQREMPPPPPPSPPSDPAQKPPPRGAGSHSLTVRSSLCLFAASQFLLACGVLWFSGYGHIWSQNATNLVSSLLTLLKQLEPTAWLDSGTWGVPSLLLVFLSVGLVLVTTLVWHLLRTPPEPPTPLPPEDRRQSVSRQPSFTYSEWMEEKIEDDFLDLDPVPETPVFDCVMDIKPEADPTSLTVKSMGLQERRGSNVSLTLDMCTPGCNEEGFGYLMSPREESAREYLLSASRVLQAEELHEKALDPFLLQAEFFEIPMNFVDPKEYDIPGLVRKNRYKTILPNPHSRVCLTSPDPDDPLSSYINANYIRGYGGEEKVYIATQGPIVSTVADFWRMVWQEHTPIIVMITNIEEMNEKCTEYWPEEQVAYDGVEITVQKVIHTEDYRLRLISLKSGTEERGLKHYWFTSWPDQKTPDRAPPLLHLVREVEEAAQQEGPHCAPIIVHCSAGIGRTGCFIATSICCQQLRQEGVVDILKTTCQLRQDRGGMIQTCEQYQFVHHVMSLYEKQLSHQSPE
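System: isolated STEP enzyme; schedule: 20 min enzyme reaction at room temperature, protected from light; medium: Bis-Tris buffer pH 6.0, 2.5 mM DTT, 0.005% Tween 20; signal: fluorescence, 480/540 nm; dosing: single compound dose of 20 µM, 1% DMSO final; also added: OMFP substrate, 25 µM final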
SUMO1-SIM PPI – SUMO1-SIM interaction modulation; inhibition, % at 20 µM; AID 602429; 360,000 compounds, 0.33% hits; P63165; SUMO1 binding to a labelled peptide, TR-FRET, 1 h; in the data active = inhibition above about 37%
CFTR F508del cor – correctors of CFTR F508del function in bronchial epithelial cells; CFBE cells, YFP halide quenching; stimulated with forskolin plus potentiator P3; % fluorescence drop versus neutral controls; activity (quench increase), % at 7.58 µM; 350,000 compounds, 0.36% hits; AID 720511;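 active = mean added fluorescence quench of at least 8% versus neutral control, with both replicates also reaching 8%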;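 note: cells transiently co-express mutant CFTR-F508del with the halide-sensitive YFP; corrector assay measuring rescue of mutant channel to the surface after 24 h compound exposure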
Hits are given with their value; 0 = inactive; - = no result given; ! = not active in a repeat.

SMILES | DNMT1 block | Scp1 inh | LMPTP inh | STEP block | SUMO1-SIM PPI | CFTR F508del cor
CCOC(=O)C1CCN(c2nc(N)c3c(N)nc(SCC(=O)O)cc3c2C#N)CC1 | 74.8 | 101.5 | 0 | 0 | 60.2 | 0
COc1ccc(NC(=O)Nc2ccc3c(c2)CC(=O)N([C@@H](C)CO)C[C@@H](C)[C@@H](CN(C)C)O3)cc1 | - | - | - | - | - | 0
O=C(C[C@@H]1CC[C@@H](NC(=O)Nc2cccc(F)c2)[C@@H](CO)O1)NCC1CC1 | - | - | - | - | - | 0
CCCCCCc1cc2cc(-c3nnc(-c4cc(OC)c(OC)c(OC)c4)o3)c(=O)oc2cc1O | - | 0 | - | - | - | -
COc1ccc(C(=O)N/N=C(\C)c2ccc(NC(=O)Cc3ccccc3)cc2)c(OC)c1 | 0 | 0 | 0 | 0 | 47 | 0
C[C@@H]1CN([C@@H](C)CO)C(=O)Cc2cc(N(C)C)ccc2O[C@H]1CN(C)Cc1ccc(C(=O)Nc2ccccc2N)cc1 | - | - | - | - | - | 0
O=C(NNC(=O)c1ccncc1)Nc1ccc(Cl)cc1 | 0 | 0 | 0 | 0 | 0 | 8.2
CO[C@H](CN(C)S(=O)(=O)c1ccc(F)cc1)[C@@H](C)CN([C@@H](C)CO)S(=O)(=O)c1cccc(Cl)c1 | - | - | - | - | - | 0
Cc1ccc(-c2ccc(C3C(C#N)=C(N)Oc4n[nH]c(C)c43)o2)cc1 (stereo unspecified) | 0 | 0 | 0 | 0 | 0 | -
N#C[C@H]1[C@H](c2ccc(C3=CCCCC3)cc2)[C@@H](CO)N1C(=O)NC1CCCCC1 | - | - | - | - | - | 10
COc1cccc2cc(C(=O)NCCN3CCOCC3)c(=O)oc12 | 0 | 0 | 0 | 0 | 0 | 9.6
COc1ccc2c3c([nH]c2c1)[C@@H](CO)N(C)CC31CN(S(=O)(=O)c2cn(C)cn2)C1 | - | - | - | - | - | 0
CN(C)C(=O)C[C@H]1CC[C@H]2[C@@H](COC[C@H](O)CN2CC2CCCCC2)O1 | - | - | - | - | - | 0
O=C(O)c1cccc(Cn2c(Cl)c(/C=N/NC(=O)c3cc4ccccc4cc3O)sc2=O)c1 | 0 | 0 | 55.1 | 0 | 0 | 0
Cc1cc(-c2csc(NC(=O)c3ccc(=O)[nH]c3)n2)c(C)n1Cc1ccco1 | 74 | 0 | 63 | 0 | 78 | 0
COc1ccc(/C=N/Nc2cc(C)nc3ccccc23)cc1 | 0 | 0 | 61.7 | 0 | 0 | 0
C[C@H](CO)N1C[C@H](C)[C@@H](CN(C)C(=O)NC2CCCCC2)Oc2c(NC(=O)c3cnccn3)cccc2C1=O | - | - | - | - | - | 0
O=C(c1ccc2c(c1)OCO2)N1C[C@H]2[C@@H](c3ccccc31)[C@@H](CO)N2Cc1ccccc1Cl | - | - | - | - | - | 0
COCC(=O)N1C[C@H]2[C@@H](c3ccccc31)[C@H](CO)N2C(=O)C1CC1 | - | - | - | - | - | 0
COc1cc(F)ccc1-c1cc(C(=O)Nc2ccc(NC(C)=O)cc2)[nH]n1 | 0 | - | 0 | 0 | 63.4 | 0
CC(=Nc1ccccc1O)c1sc2ccccc2c1O | 0 | 0 | 0 | 0 | 0 | 10
COc1ccc(C=O)cc1CSc1ccccn1 | 0 | 0 | 0 | 0 | 0 | 0
Cn1nc(CC(=O)NCc2ccc(F)cc2)c2ccccc2c1=O | 0 | 0 | 0 | 0 | 46 | 0
Cc1c(/C=N/Nc2ccc([N+](=O)[O-])cn2)c2ccccc2n1Cc1ccccc1 | 50.6 | 0 | 0 | 0 | 0 | 0
O=c1cc(CN2CCCCCCC2)c2ccccc2o1 | 0 | - | 53 | 0 | 0 | 0
SMILES | DNMT1 block | Scp1 inh | LMPTP inh | STEP block | SUMO1-SIM PPI | CFTR F508del cor
CO[C@@H]1CN(C)C(=O)c2ccc(NS(=O)(=O)c3ccccc3F)cc2OC[C@@H](C)NC[C@@H]1C | - | - | - | - | - | 0
O=C(Nc1nccs1)c1ccc(Cl)c([N+](=O)[O-])c1 | 0 | 0 | 0 | 0 | 0 | 0
CN1C(=O)c2cc(NC(=O)c3ccc(F)cc3)ccc2OC[C@H]2O[C@H](CC(=O)NCC3CC3)CC[C@H]21 | - | - | - | - | - | 0
Cc1ccc(/C=C/c2nc3sc(C(=O)O)c(C)c3c(=O)[nH]2)cc1[N+](=O)[O-] | 0 | 89 | 64 | 99 | 0 | 0
C[C@@H]1CN([C@@H](C)CO)C(=O)c2cccc(NC(=O)NC3CCCCC3)c2O[C@@H]1CN(C)C(=O)NC1CCCCC1 | - | - | - | - | - | 0
CCOC(=O)c1ccccc1NC(=O)CN1CCC(n2nnc3cc(C(F)(F)F)ccc32)CC1 | 0 | 0 | 0 | 0 | 61 | 0
CN(C)S(=O)(=O)c1cccc(NC(=S)N/N=C/c2ccc(O)c(O)c2O)c1 | 0 | 0 | 60.7 | 0 | 0 | 0
Cc1noc(C)c1S(=O)(=O)Nc1ccc2c(c1)C(=O)N([C@H](C)CO)C[C@H](C)[C@@H](CN(C)C(=O)NC(C)C)O2 | 0 | 85 | 0 | 0 | 0 | 0
C/C=C/c1ccc2c(c1)O[C@@H](CN(C)C(C)=O)[C@H](C)CN([C@H](C)CO)S2(=O)=O | - | - | - | - | - | 0
CO[C@@H]1CN(C)C(=O)c2cc(NC(=O)C3CC3)ccc2OC[C@@H](C)N(Cc2ccccc2)C[C@@H]1C | - | - | - | - | - | 0
Nc1nc(Cl)nc2c1ncn2C1CC(O)C(CO)O1 (stereo unspecified) | 0 | 0 | 0 | 0 | 0 | 14.1
CO[C@@]1(NC(=O)CSCC#N)C(=O)N2C(C(=O)O)=C(CSc3nnnn3C)CS[C@@H]21 | 66 | 65 | 0 | 0 | 0 | 0
C[C@@H](NC(=O)C[C@H]1CC[C@H]2[C@@H](COC[C@H](O)CN2C)O1)c1ccccc1 | - | - | - | - | - | 0
CCOC(=O)C1=C(C)N=c2s/c(=C\c3ccc(OCC(=O)O)c(OC)c3)c(=O)n2C1c1ccc(OC)cc1 (stereo unspecified) | 0 | 0 | 0 | 0 | 0 | 0
COCCNC(=O)C1CCCN(C(=O)c2cc(-c3cccs3)oc2C)CC1 (stereo unspecified) | 0 | - | 0 | 0 | 0 | 13
C[C@@H]1CN([C@H](C)CO)C(=O)c2cc(Br)cnc2O[C@@H]1CN(C)C(=O)C1CCC1 | - | - | - | - | - | 0
CCOc1ccc(C)cc1S(=O)(=O)n1cnc2ccccc21 | 0 | 0 | 0 | 0 | 0 | 9.9
COc1ccccc1C#Cc1ccc2c(c1)O[C@H](CN(C)Cc1cccnc1)[C@H](C)CN([C@@H](C)CO)S2(=O)=O | - | - | - | - | - | 8.2
COc1ccccc1-n1c(SCC(=O)N2CCOCC2)nc2cccnc21 | 0 | 0 | 0 | 0 | 0 | 0
Cc1c(NC(=O)CC(=O)Nc2c(C)n(C)n(-c3ccccc3)c2=O)c(=O)n(-c2ccccc2)n1C | 0 | 0 | 0 | 0 | 0 | -
C=CCN=c1scc(-c2ccccc2)n1/N=C/c1ccccn1 | 0 | 0 | 0 | 0 | 0 | 8.4!
CCCCCCC(=O)Nc1ccc(C(=O)N/N=C/c2cccnc2)cc1 | 0 | 0 | 0 | 0 | 0 | -
O=C/C=C/c1coc2ccc3ccccc3c2c1=O | - | 103 | - | - | - | 0
COc1cc(/C=C2/SC(=Nc3ccc(O)cc3)NC2=O)cc(OC)c1O | 0 | 0 | 0 | 0 | 0 | 14.6
C[C@@H]1CN([C@@H](C)CO)C(=O)Cc2cc(N(C)C)ccc2O[C@@H]1CN(C)Cc1ccc(C(=O)Nc2ccccc2N)cc1 | - | - | - | - | - | 15.1
